ChEMBL document CHEMBL5696442, “Discovery of type II inhibitors of TGFβ-activated kinase 1 (TAK1) and mitogen-activated protein kinase kinase kinase kinase 2 (MAP4K2)” (J Med Chem, 2015)

Assays:
[1] = molecular target: RAF proto-oncogene serine/threonine-protein kinase (Homo sapiens, UniProt P04049); experiment: Inhibition of RAF1 Lys2 labeling site in human A-375 cells at 0.5 uM by KiNativ Profiling analysis relative to control; type: cell-based
BaF3 = experiment: Antiproliferative activity against parental mouse BaF3 cells harbouring Bcr/Abl assessed reduction in cell viability measured after 48 hrs by Celltiter-glo assay; type: functional, cell-based; conditions: BaF3, 48 h
Procedure, shortened: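 Cells were grown with serial dilutions of compound for 48 h, and viability was read by CellTiter-Glo. IC50 was derived from the dose–response curve. Parental Ba/F3 cells were grown in the presence of interleukin 3. The BCR-ABL line is BCR-ABL-dependent Ba/F3.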

[2] = molecular target: Interleukin-1 receptor-associated kinase 1 (Homo sapiens) (UniProt P51617); experiment: Inhibition of IRAK1 Lys2 labeling site in human A-375 cells at 5 uM by KiNativ Profiling analysis relative to control; type: cell-based
[3] = molecular target: T1, Aurora kinase A (Homo sapiens) (UniProt O14965); experiment: Inhibition of AurA ATP Loop labeling site in human A-375 cells at 0.5 uM by KiNativ Profiling analysis relative to control; type: cell-based
T1 sequence (whole entry): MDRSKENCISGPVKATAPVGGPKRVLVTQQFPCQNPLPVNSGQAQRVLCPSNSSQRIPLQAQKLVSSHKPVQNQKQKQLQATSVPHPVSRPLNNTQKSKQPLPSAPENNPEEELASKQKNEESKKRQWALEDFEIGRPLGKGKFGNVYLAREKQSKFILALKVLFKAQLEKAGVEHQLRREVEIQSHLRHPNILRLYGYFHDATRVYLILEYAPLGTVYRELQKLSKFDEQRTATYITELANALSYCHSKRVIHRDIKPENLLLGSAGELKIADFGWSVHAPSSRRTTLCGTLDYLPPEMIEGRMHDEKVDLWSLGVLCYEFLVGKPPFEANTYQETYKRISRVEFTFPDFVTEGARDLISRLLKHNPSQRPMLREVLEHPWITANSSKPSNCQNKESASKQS
Procedure, shortened: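 Live A375 melanoma cells were treated with compound at 5 or 0.5 μM, then lysed. The lysates were labeled with a lysine-reactive ATP or ADP-biotin probe. Kinase protection from probe labeling was measured by KiNativ.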

[4] = molecular target: Epidermal growth factor receptor (Homo sapiens) (UniProt P00533); experiment: Inhibition of EGFR ACT labeling site harbouring LLGAEEKEYHAEGGKVPIK in human A-375 cells at 0.5 uM by KiNativ Profiling analysis relative to control; type: cell-based
Procedure, shortened: (§1)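 Live A375 melanoma cells were treated with compound at 0.5 or 5 μM, then lysed. Lysates were labeled with a lysine-reactive ATP or ADP-biotin probe. The read-out was protection of each kinase probe-labeling site from labeling, relative to control.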

[5] = molecular target: Mitogen-activated protein kinase 7 (Homo sapiens) (UniProt Q13164); experiment: Inhibition of Erk5 Lys2 labeling site in human A-375 cells at 0.5 uM by KiNativ Profiling analysis relative to control; type: cell-based; procedure, shortened: as §1
[6] = molecular target: Serine/threonine-protein kinase mTOR (Homo sapiens) (UniProt P42345); experiment: Inhibition of FRAP ATP labeling site in human A-375 cells at 0.5 uM by KiNativ Profiling analysis relative to control; type: cell-based; procedure, shortened: as §1
[7] = molecular target: eIF-2-alpha kinase GCN2 (Homo sapiens) (UniProt Q9P2K8); experiment: Inhibition of GCN2 domain2 Lys1 labeling site in human A-375 cells at 0.5 uM by KiNativ Profiling analysis relative to control; type: cell-based
[8] = molecular target: Tyrosine-protein kinase JAK1 (Homo sapiens) (UniProt P23458); experiment: Inhibition of JAK1 in human A-375 cells at 0.5 uM by KiNativ Profiling analysis relative to control; type: cell-based
Sequence of Tyrosine-protein kinase JAK1 (Homo sapiens) (P23458 whole entry): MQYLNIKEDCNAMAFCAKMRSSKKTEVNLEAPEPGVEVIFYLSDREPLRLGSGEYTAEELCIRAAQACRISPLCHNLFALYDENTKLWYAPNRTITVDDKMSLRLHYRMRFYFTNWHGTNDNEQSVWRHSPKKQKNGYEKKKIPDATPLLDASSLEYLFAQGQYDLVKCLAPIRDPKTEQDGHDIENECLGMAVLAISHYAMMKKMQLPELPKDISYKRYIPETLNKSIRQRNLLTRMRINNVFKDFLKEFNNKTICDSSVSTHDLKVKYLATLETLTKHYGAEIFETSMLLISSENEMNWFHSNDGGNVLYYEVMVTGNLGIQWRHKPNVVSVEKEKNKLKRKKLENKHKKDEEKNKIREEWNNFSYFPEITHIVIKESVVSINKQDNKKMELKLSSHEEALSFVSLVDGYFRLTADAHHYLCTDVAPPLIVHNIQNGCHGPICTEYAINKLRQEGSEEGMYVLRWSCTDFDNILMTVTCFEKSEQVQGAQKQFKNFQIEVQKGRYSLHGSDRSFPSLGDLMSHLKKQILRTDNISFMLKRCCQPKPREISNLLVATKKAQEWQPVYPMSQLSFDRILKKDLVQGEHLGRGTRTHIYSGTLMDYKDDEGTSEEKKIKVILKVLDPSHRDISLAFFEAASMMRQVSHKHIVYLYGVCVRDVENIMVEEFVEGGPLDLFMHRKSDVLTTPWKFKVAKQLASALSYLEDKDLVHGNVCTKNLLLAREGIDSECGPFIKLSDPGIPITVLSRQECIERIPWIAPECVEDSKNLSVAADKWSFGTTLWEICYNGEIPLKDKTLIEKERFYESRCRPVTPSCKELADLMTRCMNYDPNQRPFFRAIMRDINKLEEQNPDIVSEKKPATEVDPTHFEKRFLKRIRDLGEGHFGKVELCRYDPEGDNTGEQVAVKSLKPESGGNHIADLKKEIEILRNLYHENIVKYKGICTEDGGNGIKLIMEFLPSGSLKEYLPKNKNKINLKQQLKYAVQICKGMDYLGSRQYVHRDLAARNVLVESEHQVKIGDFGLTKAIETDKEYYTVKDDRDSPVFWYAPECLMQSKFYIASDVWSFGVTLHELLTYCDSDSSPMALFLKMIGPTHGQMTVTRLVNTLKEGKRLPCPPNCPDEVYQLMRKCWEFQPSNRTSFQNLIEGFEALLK

[9] = molecular target: Dual specificity mitogen-activated protein kinase kinase 1 (Homo sapiens) (UniProt Q02750); experiment: Inhibition of MAP2K1 Lys1 labeling site in human A-375 cells at 0.5 uM by KiNativ Profiling analysis relative to control; type: cell-based
Sequence of Dual specificity mitogen-activated protein kinase kinase 1 (Homo sapiens) (Q02750 whole entry): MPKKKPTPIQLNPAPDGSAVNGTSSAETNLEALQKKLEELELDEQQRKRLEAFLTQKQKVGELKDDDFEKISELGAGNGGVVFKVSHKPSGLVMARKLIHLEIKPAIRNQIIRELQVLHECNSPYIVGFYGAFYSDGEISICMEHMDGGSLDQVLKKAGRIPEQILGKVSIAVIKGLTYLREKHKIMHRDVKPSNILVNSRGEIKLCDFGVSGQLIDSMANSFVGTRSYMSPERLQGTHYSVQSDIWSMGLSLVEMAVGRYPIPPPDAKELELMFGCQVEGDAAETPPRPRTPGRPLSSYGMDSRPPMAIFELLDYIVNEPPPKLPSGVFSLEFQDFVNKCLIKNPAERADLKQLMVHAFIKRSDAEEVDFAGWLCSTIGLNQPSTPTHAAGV

[10] = molecular target: Protein kinase C beta type (Homo sapiens) (UniProt P05771); experiment: Inhibition of PKCb Lys2 labeling site in human A-375 cells at 0.5 uM by KiNativ Profiling analysis relative to control; type: cell-based
[11] = molecular target: Misshapen-like kinase 1 (Homo sapiens) (UniProt Q8N4C8); experiment: Inhibition of ZC3/MINK Lys2 labeling site in human A-375 cells at 0.5 uM by KiNativ Profiling analysis relative to control; type: cell-based
[12] = molecular target: Protein kinase C alpha type (Homo sapiens) (UniProt P17252); experiment: Inhibition of PKCa Lys2 labeling site in human A-375 cells at 0.05 uM by KiNativ Profiling analysis relative to control; type: cell-based
[13] = molecular target: Serine/threonine-protein kinase WNK2 (Homo sapiens) (UniProt Q9Y3S1); experiment: Inhibition of Wnk2 ATP Loop labeling site in human A-375 cells at 0.05 uM by KiNativ Profiling analysis relative to control; type: cell-based
Sequence of Serine/threonine-protein kinase WNK2 (Homo sapiens) (Q9Y3S1 whole entry): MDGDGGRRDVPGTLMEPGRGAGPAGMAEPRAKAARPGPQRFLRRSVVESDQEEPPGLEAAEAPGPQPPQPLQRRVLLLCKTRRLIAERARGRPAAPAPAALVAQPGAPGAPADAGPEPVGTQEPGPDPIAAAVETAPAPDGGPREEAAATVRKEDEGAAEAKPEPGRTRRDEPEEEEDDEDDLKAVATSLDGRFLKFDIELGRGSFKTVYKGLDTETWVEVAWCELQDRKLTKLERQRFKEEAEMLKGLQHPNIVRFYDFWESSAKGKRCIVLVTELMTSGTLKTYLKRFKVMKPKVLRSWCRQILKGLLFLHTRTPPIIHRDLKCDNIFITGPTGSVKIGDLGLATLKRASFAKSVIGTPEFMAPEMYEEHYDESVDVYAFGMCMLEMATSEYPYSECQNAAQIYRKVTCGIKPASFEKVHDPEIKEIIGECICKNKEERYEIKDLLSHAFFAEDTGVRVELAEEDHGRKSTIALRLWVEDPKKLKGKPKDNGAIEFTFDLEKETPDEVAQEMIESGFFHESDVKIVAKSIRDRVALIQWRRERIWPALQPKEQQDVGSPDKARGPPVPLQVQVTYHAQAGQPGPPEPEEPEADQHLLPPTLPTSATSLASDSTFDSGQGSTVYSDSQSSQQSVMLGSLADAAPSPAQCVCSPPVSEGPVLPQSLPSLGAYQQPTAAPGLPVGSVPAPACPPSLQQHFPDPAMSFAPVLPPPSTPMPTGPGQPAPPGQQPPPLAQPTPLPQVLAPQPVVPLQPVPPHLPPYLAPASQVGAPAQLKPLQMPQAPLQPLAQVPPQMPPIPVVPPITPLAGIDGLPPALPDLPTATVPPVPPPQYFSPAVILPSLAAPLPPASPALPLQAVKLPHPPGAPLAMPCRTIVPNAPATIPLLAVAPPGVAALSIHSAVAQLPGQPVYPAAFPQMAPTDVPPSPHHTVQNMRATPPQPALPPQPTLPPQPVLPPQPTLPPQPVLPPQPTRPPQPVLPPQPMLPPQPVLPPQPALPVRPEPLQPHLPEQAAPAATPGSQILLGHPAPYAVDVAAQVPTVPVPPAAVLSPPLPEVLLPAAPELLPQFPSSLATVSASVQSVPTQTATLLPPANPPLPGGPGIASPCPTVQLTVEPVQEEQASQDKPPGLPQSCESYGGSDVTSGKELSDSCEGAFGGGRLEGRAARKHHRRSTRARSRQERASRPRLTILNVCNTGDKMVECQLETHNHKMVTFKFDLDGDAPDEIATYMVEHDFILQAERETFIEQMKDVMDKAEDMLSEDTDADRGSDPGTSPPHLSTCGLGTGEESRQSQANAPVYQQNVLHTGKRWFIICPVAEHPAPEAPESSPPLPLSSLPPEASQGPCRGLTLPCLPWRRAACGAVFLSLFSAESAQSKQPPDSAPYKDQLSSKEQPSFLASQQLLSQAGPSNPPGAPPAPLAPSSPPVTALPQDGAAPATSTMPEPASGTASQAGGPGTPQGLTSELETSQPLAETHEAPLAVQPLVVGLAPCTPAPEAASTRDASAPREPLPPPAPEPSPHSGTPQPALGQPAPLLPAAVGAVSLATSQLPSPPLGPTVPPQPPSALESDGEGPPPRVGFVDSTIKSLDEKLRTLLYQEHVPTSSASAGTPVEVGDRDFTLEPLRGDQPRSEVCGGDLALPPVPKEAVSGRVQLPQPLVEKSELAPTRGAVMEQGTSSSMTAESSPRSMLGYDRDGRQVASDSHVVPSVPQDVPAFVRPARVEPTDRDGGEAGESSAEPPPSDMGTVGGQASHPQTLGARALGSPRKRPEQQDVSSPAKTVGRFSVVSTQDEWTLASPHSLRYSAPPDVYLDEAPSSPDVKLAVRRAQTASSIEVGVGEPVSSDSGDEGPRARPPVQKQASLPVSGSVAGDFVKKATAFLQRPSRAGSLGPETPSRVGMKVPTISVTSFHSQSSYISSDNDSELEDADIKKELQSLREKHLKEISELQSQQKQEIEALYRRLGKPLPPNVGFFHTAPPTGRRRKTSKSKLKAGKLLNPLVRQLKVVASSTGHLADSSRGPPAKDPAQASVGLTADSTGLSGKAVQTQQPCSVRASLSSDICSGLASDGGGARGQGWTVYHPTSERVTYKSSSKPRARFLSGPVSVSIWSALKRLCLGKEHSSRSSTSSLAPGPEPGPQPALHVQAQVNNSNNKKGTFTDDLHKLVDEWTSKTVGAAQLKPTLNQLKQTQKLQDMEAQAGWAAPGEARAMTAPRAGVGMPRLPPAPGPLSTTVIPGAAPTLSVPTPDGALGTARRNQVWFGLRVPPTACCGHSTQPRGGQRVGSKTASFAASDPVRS

[14] = Inhibition of p70S6K Lys2 labeling site in human A-375 cells at 5 uM by KiNativ Profiling analysis relative to control; conditions: condition cancer
[15] = molecular target: 3-phosphoinositide-dependent protein kinase 1 (Homo sapiens) (UniProt O15530); experiment: Inhibition of PDK1 Protein Kinase Domain in human A-375 cells at 0.05 uM by KiNativ Profiling analysis relative to control
Sequence of 3-phosphoinositide-dependent protein kinase 1 (Homo sapiens) (O15530 whole entry, looked up, the tested form may be a part): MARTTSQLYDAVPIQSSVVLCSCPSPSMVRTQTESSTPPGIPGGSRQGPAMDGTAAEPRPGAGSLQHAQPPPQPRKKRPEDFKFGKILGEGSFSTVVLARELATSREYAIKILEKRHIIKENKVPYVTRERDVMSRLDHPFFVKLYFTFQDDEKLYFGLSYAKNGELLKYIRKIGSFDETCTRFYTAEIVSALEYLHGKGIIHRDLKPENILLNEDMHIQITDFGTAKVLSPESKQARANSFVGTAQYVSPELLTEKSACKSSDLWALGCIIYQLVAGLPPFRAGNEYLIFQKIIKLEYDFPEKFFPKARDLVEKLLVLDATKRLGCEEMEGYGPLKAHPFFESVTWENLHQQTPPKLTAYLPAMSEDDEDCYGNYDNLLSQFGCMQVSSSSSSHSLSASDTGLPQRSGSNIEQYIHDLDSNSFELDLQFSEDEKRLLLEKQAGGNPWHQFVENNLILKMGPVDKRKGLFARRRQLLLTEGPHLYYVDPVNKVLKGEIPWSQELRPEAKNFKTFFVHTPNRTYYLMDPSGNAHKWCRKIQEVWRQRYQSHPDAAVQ

[16] = molecular target: T2, Mitogen-activated protein kinase kinase kinase 7 (Homo sapiens) (UniProt O43318); experiment: Inhibition of TAK1 Lys2 labeling site in human Huh-7 cell lysate at 1 uM by KiNativ Profiling analysis relative to control; type: subcellular
T2 sequence (whole entry): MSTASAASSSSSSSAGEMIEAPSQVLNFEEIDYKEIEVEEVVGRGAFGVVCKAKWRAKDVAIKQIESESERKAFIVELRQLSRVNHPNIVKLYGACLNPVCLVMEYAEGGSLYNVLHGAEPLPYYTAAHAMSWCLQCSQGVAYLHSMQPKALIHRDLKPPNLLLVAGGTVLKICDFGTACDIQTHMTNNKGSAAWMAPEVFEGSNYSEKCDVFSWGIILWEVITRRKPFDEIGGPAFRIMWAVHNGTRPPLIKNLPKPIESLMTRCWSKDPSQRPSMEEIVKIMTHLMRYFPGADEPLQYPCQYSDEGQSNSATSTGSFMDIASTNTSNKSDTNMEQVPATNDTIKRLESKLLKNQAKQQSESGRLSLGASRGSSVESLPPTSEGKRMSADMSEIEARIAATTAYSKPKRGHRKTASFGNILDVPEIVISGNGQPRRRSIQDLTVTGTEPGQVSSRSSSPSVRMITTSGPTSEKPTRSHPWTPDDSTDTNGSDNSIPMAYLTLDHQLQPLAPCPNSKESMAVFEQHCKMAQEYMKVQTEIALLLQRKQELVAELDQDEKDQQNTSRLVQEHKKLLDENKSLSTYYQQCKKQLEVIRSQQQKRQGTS

| SMILES | inhibition [1] [%] | IC50 (BaF3) [nM] | inhibition [2] [%] | inhibition [3] [%] | inhibition [4] [%] | inhibition [5] [%] | inhibition [6] [%] | inhibition [7] [%] | inhibition [8] [%] | inhibition [9] [%] | inhibition [10] [%] | inhibition [11] [%] | inhibition [12] [%] | inhibition [13] [%] | inhibition at 5 µM [14] [%] | inhibition [15] [%] | inhibition [16] [%] |
| --- | --- | --- | --- | --- | --- | --- | --- | --- | --- | --- | --- | --- | --- | --- | --- | --- | --- |
| CCN1CCN(Cc2ccc(NC(=O)c3ccc(C)c(/C=C/c4cnc5[nH]ccc5c4OC)c3)cc2C(F)(F)F)CC1 | 82.6 | 10 | 61.1 | 30.2 | -0.5 | 14 | 0.8 | 40.4 | 5.7 | 4.4 | 48.2 | 48.1 | 58 | 5 | -15.2 | -1.5 | – |
| CCN1CCN(Cc2ccc(NC(=O)c3ccc(C)c(Oc4ccnc5[nH]ccc45)c3)cc2C(F)(F)F)CC1 | 79.2 | 18 | 7.4 | 31.2 | 4.8 | 6.8 | -3 | -10 | 13 | -3.5 | 65 | 70.8 | 45.3 | 2.4 | -45.5 | 11.2 | – |
| CNc1cc(Oc2cc(C(=O)Nc3cc(-n4cnc(C)c4)cc(C(F)(F)F)c3)ccc2C)ncn1 | – | – | – | – | – | – | – | – | – | – | – | – | – | – | – | – | 29.3 |
| CNc1cc(Oc2cc(C(=O)Nc3cc(N4CCN(C)CC4)cc(C(F)(F)F)c3)ccc2C)ncn1 | – | – | – | – | – | – | – | – | – | – | – | – | – | – | – | – | 7 |
